# Source: ChEMBL document CHEMBL3627654, “Ring substitution influences oxidative cyclisation and reactive metabolite formation of nordihydroguaiaretic acid analogues” (Bioorg Med Chem, 2015)
# Columns and labels:
# [1] = Drug degradation in 0.5M phosphate citric acid buffer at 0.5 mM at pH 7.4 at 37 degC by HPLC-UV analysis; format: physicochemical; details: pH 7.4, 500 µM
# Method in brief: (§1)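 Aliquots over time quenched to pH 1.5 with HCl, quantified by HPLC against standard curves (peak area ratio to DMPA). k from slope of ln(C/Co) versus time, pseudo-first-order; half-life derived.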
# [2] = Half life of the compound in 0.5M phosphate citric acid buffer at 0.5 mM at pH 7.4 at 37 degC by HPLC-UV analysis; format: ADME; method in brief: as §1
# [3] = Stability of compound in 0.5M phosphate citric acid buffer assessed as autoxidative conversion at 0.1 mM at pH 7.4 at 37 degC for 90 mins by HPLC-UV analysis; format: physicochemical; details: pH 7.4, 1.5 h, 100 µM
# Method in brief: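 Incubated 90 min at 37 °C. Dibenzocyclooctadiene formation monitored by HPLC, with products examined by MS and NMR. NDGA served as positive control.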
# [4] = Stability of compound assessed as level of starting material at 37 degC for 6 hrs in presence of 20 fold excess of glutathione; format: physicochemical; details: read-out: Stability
# Method in brief: (§2)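 Substrate and DMPA internal standard, 0.5 mM each, incubated in phosphate–citrate buffer (0.5 M, pH 7.4) at 37 °C for 6 h with or without 20-fold excess glutathione. Samples acidified to pH 1.5 and analysed directly by HPLC and ESI-MS. Relative percentage of starting material, cyclised product and adduct reported.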
# [5] = Stability of compound assessed as level of starting material at 37 degC for 6 hrs in absence of glutathione; format: physicochemical; details: read-out: Stability; method in brief: as §2
# [6] = Stability of compound assessed as formation of 5,6,7,8-Tetrahydro-dibenzo[a,c]cyclooctene-2,3,10,11-tetraol in phosphate citric acid buffer at pH 7.4 at 37 degC by HPLC-UV analysis; format: physicochemical
# Method in brief: (§3)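 Formation rate of the dibenzocyclooctadiene inferred from loss of the parent substrate (0.5 mM, DMPA internal standard) in phosphate–citric acid buffer (0.5 M, pH 7.4) at 37 °C. Aliquots acidified to pH 1.5 with HCl and analysed by HPLC; first-order k from ln(C/Co) versus time, relative rate versus NDGA.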
# [7] = Stability of compound assessed as formation of 5,6,7,8-Tetrahydro-dibenzo[a,c]cyclooctene-2,3,10,11-tetraol in phosphate citric acid buffer at pH 7.4 at 37 degC by HPLC-UV analysis relative to NDGA; format: physicochemical; method in brief: as §3
# [8] = Drug degradation in phosphate citric acid buffer at pH 7.4 at 37 degC at 0.5 mM by HPLC-UV analysis; format: physicochemical; details: pH 7.4, 500 µM; method in brief: as §1
# [9] = Drug degradation in phosphate citric acid buffer at pH 7.4 at 37 degC by HPLC-UV analysis relative to cNDGA; format: physicochemical
# Method in brief: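 Cyclised dibenzocyclooctadiene derivative (0.5 mM) with DMPA internal standard incubated in phosphate–citric acid buffer (0.5 M, pH 7.4) at 37 °C; aliquots acidified to pH 1.5 and parent loss followed by HPLC. First-order rate constant from ln(C/Co) versus time, expressed relative to cNDGA.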
# [10] = Stability of compound assessed as formation of cNDGA in phosphate citric acid buffer at pH 7.4 at 37 degC by HPLC-UV analysis; format: physicochemical; method in brief: as §3
# [11] = Dissociation constant, pKa of compound; format: physicochemical
# [12] = Stability of compound in 0.5M phosphate citric acid buffer assessed as drug degradation at 0.5 mM at pH 7.4 at 37 degC for 48 hrs by HPLC-UV analysis; format: physicochemical; details: read-out: Drug degradation; method in brief: as §1
K [1] [×10⁻⁵ /s],half-life at 500 µM [2] [h],Compound,Drug metabolism [3],also measured
13.1,1.47,Oc1ccc(CCCCc2ccc(O)c(O)c2)cc1O,metabolite_detected,remaining at 6 h [4]: 95.5%; remaining at 6 h [5]: 8.52%; K [6]: 8.7 ×10⁻⁵ /s; Ratio [7]: 3.1
,,Oc1cc2c(cc1O)-c1cc(O)c(O)cc1CCCC2,,K [8]: 1.75 ×10⁻⁵ /s; Ratio [9]: 3.7
2.87,6.7,COc1cc(CC(C)C(C)Cc2ccc(O)c(OC)c2)ccc1O (centres undefined) [DIHYDROGUAIARETIC ACID],metabolite_detected,
4.11,4.68,COc1ccc(CC(C)C(C)Cc2ccc(OC)c(O)c2)cc1O (centres undefined),metabolite_detected,
4.88,3.94,CC(Cc1ccc(O)c(O)c1)C(C)Cc1ccc(O)c(O)c1 (centres undefined) [NORDIHYDROGUAIARETIC ACID],metabolite_detected,remaining at 6 h [4]: 87.1%; remaining at 6 h [5]: 66.9%; K [10]: 2.78 ×10⁻⁵ /s; pKa [11]: 9.3
,,CC(Cc1cccc(O)c1)C(C)Cc1cccc(O)c1 (centres undefined),metabolite_detected,"degraded at 48 h, 500 µM [12]: < 5%"
3.5,5.49,COc1cc(CC(C)C(C)Cc2ccccc2)ccc1O (centres undefined),metabolite_detected,
4.16,4.62,COc1ccc(CC(C)C(C)Cc2ccc(O)c(O)c2)cc1OC (centres undefined),metabolite_detected,
,,CC1Cc2cc(O)c(O)cc2-c2cc(O)c(O)cc2CC1C (centres undefined),,K [8]: 0.47 ×10⁻⁵ /s
4.56,4.22,CC(Cc1ccccc1)C(C)Cc1ccc(O)c(O)c1 (centres undefined),metabolite_detected,
